Experiments:
Escherichia coli = experiment: Antibacterial activity (10 e-6 log (1/MIC) towards Escherichia coli; type: functional
In short: (§1)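 Two-fold serial dilution: each compound prepared as a series of solutions differing by a factor of two, each added to a fixed amount of previously prepared test culture, incubated at 37 °C overnight.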

Staphylococcus aureus = experiment: Antibacterial activity (10 e-6 log (1/MIC) towards Staphylococcus aureus; type: functional; in short: as §1
[1] = Partition coefficient (logP); type: physicochemical; conditions: octanol/water
[2] = Dissociation constant was determined using UV method; type: physicochemical
In short: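 UV spectrophotometric method. Aqueous stock of compound in distilled water, diluted into 0.01 M NaOH (pH ~12) and 0.001 M HCl (pH ~3) to pick an analytical wavelength from the difference spectrum. Five to seven KH2PO4/borax buffers bracketing the estimated pKa, pH measured at 25 °C. Absorbance read in a 1.0-cm cell at 25.0 °C against buffer. Separate values averaged with SD to give the concentration pKa.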

[3] = Acute toxicity determined in mice by an LD50 test when administered perorally; type: organism-based; conditions: mouse, in vivo, po
[4] = Acute toxicity determined in mice by an LD50 test when administered intraperitoneally; type: organism-based; conditions: mouse, in vivo, ip
[5] = Acute toxicity determined in mice by an LD50 test when administered peritoneally; type: organism-based; conditions: mouse, in vivo, ip

SMILES	Log 1/MIC (Escherichia coli)	Log 1/MIC (Staphylococcus aureus)	logP [1]	pKa [2]	LD50 [3]	LD50 [4]	LD50 [5]
Nc1nc(N)c2c(O)cccc2n1	<-0.7	-0.7					
Nc1nc(N)c2c(OCc3ccccc3)cccc2n1	0.8	1	2.82				
NC(=O)c1cccc2nc(N)nc(N)c12	-0.6	<-0.7	-0.33	7.22			
Nc1nc(N)c2c(I)cccc2n1	1.7	0.4	2.12		~500 mg/kg		
Nc1nc(N)c2c(Oc3ccccc3)cccc2n1	0.2	0	2.78				
CCSc1cccc2nc(N)nc(N)c12	2	-0.1	2.27	7.87			
CCc1cccc2nc(N)nc(N)c12	2.6	0.6	1.69				
Nc1nc(N)c2c(S(=O)(=O)c3ccccc3)cccc2n1	<-0.5	<-0.5	2.14				
COC(=O)c1cccc2nc(N)nc(N)c12	-0.1	-0.6				68 mg/kg	
Nc1nc(N)c2c(N3CCOCC3)cccc2n1	-0.6	-0.6	1.11				
Nc1nc(N)c2c(N)cccc2n1	0.3	<0.2	0.3				
Nc1nc(N)c2c(Br)cccc2n1	2.2	1.5	1.91		271 mg/kg		
CCCNC(=O)c1cccc2nc(N)nc(N)c12	<-0.6	<-0.6	0.83				
CC(C)Oc1cccc2nc(N)nc(N)c12	0.8	-0.1	2.05				
CCCSc1cccc2nc(N)nc(N)c12			2.85				
CCCCOc1cccc2nc(N)nc(N)c12	0.6	0.4	2.81				

SMILES	Log 1/MIC (Escherichia coli)	Log 1/MIC (Staphylococcus aureus)	logP [1]	pKa [2]	LD50 [3]	LD50 [4]	LD50 [5]
CN(C)c1cccc2nc(N)nc(N)c12	-0.4	-0.5	1.65				
CSc1cccc2nc(N)nc(N)c12	2.2	0	1.81				
CCCOc1cccc2nc(N)nc(N)c12	1.1	0.2	2.26				
Nc1ncnc2ccccc12 [4-AMINOQUINAZOLINE]						205 mg/kg	584 mg/kg
Nc1nc(N)c2c(CCc3ccccc3)cccc2n1	1.3	1.3					
CCCCCCOc1cccc2nc(N)nc(N)c12	0	1.1					
COc1cccc2nc(N)nc(N)c12	2.1	1	1.18	8.32	~500 mg/kg	137 mg/kg	
Nc1nc(N)c2c(Sc3ccccc3)cccc2n1	< -0.6	< -0.6					
Nc1nc(N)c2ccccc2n1	0.7	1.3	1.01	8.08			
Nc1nc(N)c2c([N+](=O)[O-])cccc2n1	<0.5	0	1.19	6.24			
CCOc1cccc2nc(N)nc(N)c12	1.7	0.2	1.69			~100 mg/kg	
Nc1nc(N)c2c(F)cccc2n1	1.7	1.4	1.19	7.44	489 mg/kg	100 mg/kg	
Cc1cccc2nc(N)nc(N)c12	1.7	0.5	1.26	8.19		~100 mg/kg	
Nc1nc(N)c2c(Cl)cccc2n1	2.1	1.2	1.72	7.22		100 mg/kg	
CS(=O)(=O)c1cccc2nc(N)nc(N)c12	<-0.6	<-0.6	0.63				
Nc1nc(N)c2c(N3CCCCC3)cccc2n1			2.66				

— ChEMBL document CHEMBL1124963, “Antifolate and antibacterial activities of 5-substituted 2,4-diaminoquinazolines” (J Med Chem, 1990)
